Data: the EternaBench riboswitch data

Tested on: MS2 coat protein
Test: apparent Kd, MS2 coat protein; higher = weaker binding; RNA-MaP array; FMN 200 µM where present
Outline: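 Binding was read on Illumina sequencing-chip clusters where stalled E. coli RNA polymerase had transcribed each design. A titration of SNAP-549-labelled MS2 coat protein began at 0.7 or 1.5 nM and doubled to 3 µM, once without ligand and once with constant ligand, in 100 mM Tris-HCl pH 7.5, 80 mM KCl, 4 mM MgCl2, BSA, DTT, yeast tRNA and Tween-20. The apparent Kd is the median of filtered per-cluster binding-curve fits, based on green signal normalised to red-channel RNA signal and control-cluster median Fmax.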

[1] = designed as: ON switch for flavin mononucleotide, no ligand
[2] = ligand present: flavin mononucleotide, designed as: ON switch for flavin mononucleotide
[3] = designed as: OFF switch for flavin mononucleotide, no ligand
[4] = ligand present: flavin mononucleotide, designed as: OFF switch for flavin mononucleotide

Sequence: UUUCAUUACCCGAAGGAUAUCGCUCUUCCGACAUGAGGAUCACCCAUGUACUAGCCCUCCCUGCUCGAGAAGGUCGCGCGUGAAC
- apparent Kd [1]: 103 nM
- apparent Kd [2]: 67.4 nM

Sequence: CGCAACUCUGCACAGGUCAACAUGAGGAUCACCCAUGUAUUGAGAAGGAGGAAGAAGAGAGAUUCCUAGGAUAUCAGAGUUGCG
- apparent Kd [3]: 6.45 nM
- apparent Kd [4]: 6.74 nM

Sequence: AUAAUGUAAGGAUAUCAGUCGACUAGCCUCGGCUAGUCGACUGAGAAGGUACAUGAGGAUCACCCAUGUGGUUC
- apparent Kd [3]: 1130 nM
- apparent Kd [4]: 484 nM

Sequence: AAUAAACUCACAGGAUAUAGCAUAGGUCGCGUGAACUUACAGACGACUAUGCUAGAAGGGUGACCACAUGAGGAUCACCCAUGU
- apparent Kd [1]: 880 nM
- apparent Kd [2]: 186 nM

Sequence: UCUGCAUAGUCAGGAUAUGCAAAGUAAUGUAUGGAAACAUACAUUACAACAUGAGGAUCACCCAUGUAGAAGGGACUGUGCAGA
- apparent Kd [3]: 14 nM
- apparent Kd [4]: 13 nM

Sequence: AUAUCUCUGUAAGGAUAUAGAUGGUGUACGCCUCCGACAUGAGGAUCACCCAUGUUAUAUUUUGUCUAGAAGGUACAGUGUCGG
- apparent Kd [1]: 389 nM
- apparent Kd [2]: 222 nM

Sequence: UGUUUUUAUGUGAGGAUAUGGGUUUGGUUGCGGGCUUAGAAGGUACAUGAGGAUCACCCAUGUACUUUGUGCAU
- apparent Kd [3]: 16.4 nM
- apparent Kd [4]: 17 nM

Sequence: CGUAUACAUGAGGAUCACCCAUGUGAGGAUAUGCUUUAUUAUUAUUAUUAUUAUUGUUGCAGAAGGUACAUUGC
- apparent Kd [3]: 23.5 nM
- apparent Kd [4]: 18.2 nM

Sequence: AGCUGUGGCCGAGGAUAUCUAACCUUCAUAACCGAAAUAUAAUCGGACAUGAGGAUCACCCAUGUAGAGAAGGCGGUCUCAGCA
- apparent Kd [3]: 18.2 nM
- apparent Kd [4]: 191 nM

Sequence: GCGCGUUGAGGAUAUACGAACAUGUCGCCAGAUGUCAUGGUACAUGAGGAUCACCCAUGUAGAAGGUGGUGCGC
- apparent Kd [3]: 208 nM
- apparent Kd [4]: 352 nM

Sequence: GGCAGCUCAGGAUAUAGUUAAAACGACAUGAGGAUCACCCAUGUGACUGAUAUGCGGCGCCUAGAAGGGAGGUGCC
- apparent Kd [3]: 18.9 nM
- apparent Kd [4]: 18.2 nM

Sequence: GCGAUUUUGUAAGGAUAUACACGAGUUUUAAGUGUAGAAGGUACUUACAUGAGGAUCACCCAUGUAUUAAUGAUUACUAGUCGC
- apparent Kd [1]: 6.99 nM
- apparent Kd [2]: 6.33 nM

Sequence: ACUAGAUGAGGAUAUGCACAUUUUAGUGUUCCUCUAGAUUAACAUGAGGAUCACCCAUGUAGAAGGCGUCAAUU
- apparent Kd [3]: 45.7 nM
- apparent Kd [4]: 64.8 nM

Sequence: AGGCGACAUGAGGAUCACCCAUGUGAGGAUAUCGAACUCUACUGUUGUGAGAGUAAGGCGAGAAGGCACACAGU
- apparent Kd [3]: 22.7 nM
- apparent Kd [4]: 25.3 nM

Sequence: GGUAGCAACACAGGAUAUGCUAUCCUUUGGGUAGCAGAAGGGUGAAACAUGAGGAUCACCCAUGUGCUGCCAGGGCGUGAGCCC
- apparent Kd [1]: 1800 nM
- apparent Kd [2]: 136 nM

Sequence: UUUAUAAAUUAGAAGGCGUGAUAAAAUACAAUAAACAUGAGGAUCACCCAUGUGUACCCAUGUUAUGAGGAUAUAGUCAUAUAU
- apparent Kd [1]: 462 nM
- apparent Kd [2]: 377 nM

Sequence: CAAGGAUACUUAUAAGCUGACAAACCAGAAGGAUGAGCCUCUACAUGAGGAUCACCCAUGUGUUCGUAGGAUAUGGGUCGGAAG
- apparent Kd [1]: 11.3 nM
- apparent Kd [2]: 31.5 nM

Sequence: AUCAUGUGAGGAUAUGUGAUCAACCUUCUGUAUAGAUGAUUACAGAAGGCACAUGAGGAUCACCCAUGUAGAUC
- apparent Kd [3]: 70.9 nM
- apparent Kd [4]: 79 nM

Sequence: GGAUGACAAAGUCAUCCAAAUCGAACAUGAGGAUCACCCAUGUAGGAUAUGCUACUGAAACAGUAGCAGAAGGACAUGUGCUUU
- apparent Kd [3]: 35.3 nM
- apparent Kd [4]: 187 nM

Sequence: GCGUCACAAUUAGAACCAAUACGAACAUGAGGAUCACCCAUGUAGGAUAUGCUAGAAGUUGAGUUGCAGAAGGACAUUUAUCGC
- apparent Kd [3]: 10.6 nM
- apparent Kd [4]: 9.8 nM
